Activity calls are given as the source filed them. No cut-off for these calls is given here. A value given as a limit tells only on which side of the number the result lay.

Data set [1] concerns the target Cystic fibrosis transmembrane conductance regulator (Homo sapiens, UniProt P13569, H148Q). Kind of data set: Activation of human CFTR expressed in FRT cells co-expressing YFP H148Q mutant assessed as increase in forskolin-stimulated iodide influx measured after 10 mins by fluorescence assay. The format is cell-based. The essentials: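 FRT cells stably coexpressing human wild-type CFTR and YFP-H148Q, near-confluent; washed with PBS, then 10 min in PBS with test compound and 125 nM forskolin. YFP fluorescence recorded 2 s baseline and 12 s after iodide addition (final 140 mM). Iodide influx rates fitted to concentration–response curves for EC50.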

Data set [2] addresses Cystic fibrosis transmembrane conductance regulator (Homo sapiens, UniProt P13569). Briefly: Activation of human CFTR expressed in forskolin-stimulated basolateral membrane permeabilized FRT cells assessed as increase in short-circuit current amplitude after 30 mins by voltage clamp method. The format is cell-based. The essentials: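 Short-circuit current in FRT cells expressing human wild-type CFTR grown on porous filters, with a transepithelial chloride gradient and permeabilized basolateral membrane. Low-concentration forskolin added first, then cumulative activator concentrations, finally 10 μM CFTRinh-172. EC50 from concentration–response, mean ± SEM, n = 3.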

For data set [3], the system named is Mus musculus. Kind of data set: Suppression of constipation in po dosed loperamide-induced CD1 mouse acute constipation model assessed as normalization of pellet number administered 1 hr prior to loperamide addition measured after 3 hrs. The format is functional. Summed up: (§1)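 CD1 mice, 8–10 weeks; compound or vehicle (saline, 5% DMSO, 10% Kolliphor HS 15) given orally at 0, 0.1, 0.3, 1, 3 or 10 mg/kg 1 h before loperamide 0.3 mg/kg ip. Stool collected 3 h in metabolic cages; weight, pellet count and water content (wet/dry weights). Mean ± SEM, 4 mice per group.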

Data set [4] is described as follows: Effect on cAMP levels in Fischer rat thyroid cells at 10 uM incubated for 10 mins by immunoassay. The settings on record: thyroid cell. The format is ADME, cell-based. The essentials: (§2)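 FRT cells incubated 10 min with 10 μM compound, without or with 90 nM forskolin, then cellular cAMP measured. Positive controls: forskolin 100 nM and 20 μM, forskolin + IBMX (20 μM + 100 μM). Mean ± SEM, n = 4.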

Data set [5] can be described thus: Elevation of cytoplasmic calcium levels in Fischer rat thyroid cells at 10 uM after 5 mins by Fluo-4 based fluorescence assay. Particulars: thyroid cell.
A short description of data set [6]: Effect on forskolin-stimulated cAMP levels in Fischer rat thyroid cells at 10 uM incubated for 10 mins by immunoassay. The format is ADME, cell-based. Particulars: thyroid cell. The essentials:
as §2
A general note: Cyclic AMP is a second messenger, typically raised through Gs and lowered through Gi signalling.

Data set [7] is filed under the species Homo sapiens. Briefly: Activation of calcium-activated chloride channel in human HT29 cells co-expressing YFP at 10 uM after 10 mins presence of iodide by fluorescence assay. The format is cell-based.
The target in data set [8] is T1, Anoctamin-1 (Homo sapiens) (UniProt Q5XXA6).
T1 sequence (whole entry): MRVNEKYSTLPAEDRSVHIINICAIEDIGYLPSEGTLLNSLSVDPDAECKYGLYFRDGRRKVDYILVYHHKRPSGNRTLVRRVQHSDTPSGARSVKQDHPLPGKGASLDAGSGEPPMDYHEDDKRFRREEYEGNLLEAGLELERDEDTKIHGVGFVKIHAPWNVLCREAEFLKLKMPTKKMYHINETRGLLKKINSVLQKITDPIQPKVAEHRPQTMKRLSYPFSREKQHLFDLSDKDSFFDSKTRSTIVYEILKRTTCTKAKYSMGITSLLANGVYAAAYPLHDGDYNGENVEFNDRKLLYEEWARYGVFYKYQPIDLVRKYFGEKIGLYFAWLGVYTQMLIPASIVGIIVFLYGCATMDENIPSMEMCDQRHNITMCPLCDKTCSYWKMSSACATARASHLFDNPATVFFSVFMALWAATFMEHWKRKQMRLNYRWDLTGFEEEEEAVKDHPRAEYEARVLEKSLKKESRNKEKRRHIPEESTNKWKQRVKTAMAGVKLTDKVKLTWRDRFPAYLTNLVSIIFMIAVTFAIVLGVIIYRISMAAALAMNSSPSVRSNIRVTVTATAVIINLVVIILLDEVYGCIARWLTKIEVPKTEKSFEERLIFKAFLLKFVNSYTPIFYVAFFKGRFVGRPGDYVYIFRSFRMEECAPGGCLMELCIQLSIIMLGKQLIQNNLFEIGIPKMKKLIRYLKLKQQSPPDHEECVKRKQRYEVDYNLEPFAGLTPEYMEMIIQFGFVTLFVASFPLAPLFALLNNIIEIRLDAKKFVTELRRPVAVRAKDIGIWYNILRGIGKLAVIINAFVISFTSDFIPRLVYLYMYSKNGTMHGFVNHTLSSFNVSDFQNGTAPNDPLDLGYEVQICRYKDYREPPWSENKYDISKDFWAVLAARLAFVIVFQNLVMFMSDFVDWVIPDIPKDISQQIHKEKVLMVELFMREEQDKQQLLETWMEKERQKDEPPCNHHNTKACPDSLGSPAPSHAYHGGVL
Kind of data set: Activation of human TMEM16A expressed in FRT cells co-expressing YFP assessed as increase in iodide influx at 10 uM measured after 10 mins by fluorescence assay. The format is cell-based. The essentials:
(§3)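 FRT cells coexpressing YFP and TMEM16A; continuous single-well YFP fluorescence for 2 s before and 12 s after addition of iodide solution (final 140 mM iodide). Activation read with iodide alone, inhibition with iodide plus ATP; compound at 10 μM. Iodide influx rate calculated from fluorescence quenching.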

In data set [9] the test system is Mus musculus. Kind of data set: Suppression of constipation in po dosed loperamide-induced CD1 mouse acute constipation model assessed as normalization of stool water content administered 1 hr prior to loperamide addition measured after 3 hrs. The format is functional. The essentials: as §1
Data set [10] addresses T1, Anoctamin-1 (Homo sapiens). Kind of data set: Inhibition of human TMEM16A expressed in FRT cells co-expressing YFP assessed as decrease in iodide influx at 10 uM measured after 10 mins in presence of ATP by fluorescence assay. The format is cell-based. Summed up: as §3
Data set [11] is filed under the species Homo sapiens. Briefly: Inhibition of calcium-activated chloride channel in human HT29 cells co-expressing YFP assessed as reduction in ATP-stimulated calcium levels at 10 uM preincubated for 10 mins followed by ATP addition in presence of iodide by fluorescence assay. The format is cell-based.

Chain of Cystic fibrosis transmembrane conductance regulator (Homo sapiens, UniProt P13569, H148Q) (P13569 whole entry, looked up, stated change not applied): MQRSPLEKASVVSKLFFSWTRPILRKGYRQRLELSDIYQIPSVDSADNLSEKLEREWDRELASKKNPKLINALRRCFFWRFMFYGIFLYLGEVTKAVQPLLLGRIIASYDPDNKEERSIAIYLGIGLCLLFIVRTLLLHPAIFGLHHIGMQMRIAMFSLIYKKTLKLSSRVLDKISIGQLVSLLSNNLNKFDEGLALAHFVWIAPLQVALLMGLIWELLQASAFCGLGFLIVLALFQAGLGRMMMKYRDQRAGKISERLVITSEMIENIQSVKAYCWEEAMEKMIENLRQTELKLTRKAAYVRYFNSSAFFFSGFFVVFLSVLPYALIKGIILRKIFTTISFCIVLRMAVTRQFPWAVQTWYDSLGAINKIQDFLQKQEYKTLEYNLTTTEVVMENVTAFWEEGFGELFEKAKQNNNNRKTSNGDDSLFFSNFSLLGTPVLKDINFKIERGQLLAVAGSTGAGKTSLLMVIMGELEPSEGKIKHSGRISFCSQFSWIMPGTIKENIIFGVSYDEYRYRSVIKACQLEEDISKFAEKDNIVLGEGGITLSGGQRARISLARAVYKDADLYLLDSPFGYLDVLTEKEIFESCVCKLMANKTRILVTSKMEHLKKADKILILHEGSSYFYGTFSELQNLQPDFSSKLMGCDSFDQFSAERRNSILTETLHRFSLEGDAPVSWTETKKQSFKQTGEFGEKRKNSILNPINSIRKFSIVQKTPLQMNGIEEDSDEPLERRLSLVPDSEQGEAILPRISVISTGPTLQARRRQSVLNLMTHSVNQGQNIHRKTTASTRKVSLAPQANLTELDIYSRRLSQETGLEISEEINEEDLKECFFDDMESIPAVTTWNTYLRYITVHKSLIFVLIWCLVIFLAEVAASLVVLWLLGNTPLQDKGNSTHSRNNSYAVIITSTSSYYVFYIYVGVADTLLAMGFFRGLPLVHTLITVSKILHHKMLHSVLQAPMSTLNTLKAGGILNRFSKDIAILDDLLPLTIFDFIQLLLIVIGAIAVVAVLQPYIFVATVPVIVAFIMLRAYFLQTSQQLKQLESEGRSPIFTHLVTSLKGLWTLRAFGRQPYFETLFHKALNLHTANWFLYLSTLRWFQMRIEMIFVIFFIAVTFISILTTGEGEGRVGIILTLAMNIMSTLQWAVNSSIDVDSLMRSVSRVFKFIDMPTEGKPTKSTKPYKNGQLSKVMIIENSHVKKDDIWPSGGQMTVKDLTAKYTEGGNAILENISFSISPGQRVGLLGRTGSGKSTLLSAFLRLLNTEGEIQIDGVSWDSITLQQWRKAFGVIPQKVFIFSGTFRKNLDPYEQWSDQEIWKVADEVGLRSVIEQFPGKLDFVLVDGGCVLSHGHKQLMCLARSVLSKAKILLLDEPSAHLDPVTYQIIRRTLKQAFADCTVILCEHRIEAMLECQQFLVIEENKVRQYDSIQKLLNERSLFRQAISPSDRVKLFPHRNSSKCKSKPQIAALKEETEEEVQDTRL

Take `O=c1c(-c2cccc([N+](=O)[O-])c2)nc2ccc(Br)cc2n1Cc1ccccc1`: in [1], the EC50 result was “Not Active”. With `O=c1c(-c2cccc([N+](=O)[O-])c2)nc2ccccc2n1Cc1cccs1`, the EC50 in data set [1] (read-out: EC50) is 0.01 µM. Also, in data set [2], the Activity result is “Dose-dependent effect” and the half-maximal effective concentration (EC50) is 0.07 µM. In the case of `O=c1c(-c2cccc([N+](=O)[O-])c2)nc2ccccc2n1Cc1cccc2ccccc12`, the EC50 result in [1] is recorded as “Not Active”. Turning to `Fc1ccc2nc3n(Cc4ccccc4)c4ccc(C(F)(F)F)cc4nc-3c2c1`, in data set [1] (read-out: EC50), the EC50 was above 10 µM. On the same count and under the same terms, the same measure for `O=c1[nH]c2ccccc2nc1-c1cccc([N+](=O)[O-])c1`: above 10 µM; for `Cn1c(=O)c(-c2cccc([N+](=O)[O-])c2)nc2ccccc21`: above 10 µM. On to `O=[N+]([O-])c1ccc2nc3n(Cc4ccccc4)c4ccc(C(F)(F)F)cc4nc-3c2c1`, for which the EC50 in data set [1] (read-out: EC50) is above 10 µM. For the molecule `O=c1c(-c2cccc([N+](=O)[O-])c2)nc2cc(F)c(F)cc2n1Cc1ccccc1`, in data set [1] (read-out: EC50), the EC50 is above 10 µM. On the same count and under the same terms, the same measure for `Cc1cccc2nc(-c3cccc([N+](=O)[O-])c3)c(=O)n(Cc3ccccc3)c12`: above 10 µM. Consider `O=c1c(-c2cccc([N+](=O)[O-])c2)nc2ccccc2n1Cc1ccccc1`, for which the ED50 in the data set on Mus musculus [3] and in the data set on Mus musculus [9] was below 1 mg/kg in each case. The Activity result in data set [4] was “Non-Toxic”; in data set [2], “Dose-dependent effect”; in data set [5], “Non-Toxic”; in [6] it was “Non-Toxic”. For the same molecule, the outcome (in the data set filed under Homo sapiens [7]; in data set [8]) was inactive. Also, the inhibition result (in data set [10]; in the data set filed under Homo sapiens [11]) was “inactive” in each case. On to `N#Cc1cccc(-c2nc3ccccc3n(Cc3ccccc3)c2=O)c1`, for which the EC50 in [1] (read-out: EC50) worked out at 1 µM. The same measure, in the same setting: the same measure for `CC(=O)Nc1ccc([N+](=O)[O-])cc1-c1nc2cccc3c2n(c1=O)CCO3`: 0.82 µM. As to `O=c1c(-c2cccc([N+](=O)[O-])c2)nc2cc(Cl)c(Cl)cc2n1Cc1ccccc1`, the EC50 in data set [1] (read-out: EC50) was above 10 µM. Still for that read-out and setting: the same measure for `Nc1ccc([N+](=O)[O-])cc1-c1nc2cccc3c2n(c1=O)C(c1ccccc1)CO3` (centres undefined): above 10 µM; for `Nc1ccc(C(=O)O)cc1-c1nc2ccccc2n(Cc2ccccc2)c1=O`: above 10 µM; for `O=C(O)c1ccc([N+](=O)[O-])c(-c2nc3ccccc3n(Cc3ccccc3)c2=O)c1`: above 10 µM.

Turning to `COC(=O)c1ccc([N+](=O)[O-])c(-c2nc3ccccc3n(Cc3ccccc3)c2=O)c1`, the EC50 in [1] (read-out: EC50) amounted to 9.9 µM. The same measure, in the same setting: the same measure for `Cc1cc2nc(-c3cccc([N+](=O)[O-])c3)c(=O)n(Cc3ccccc3)c2cc1C`: above 10 µM.

The EC50 is the concentration giving half of the maximal effect. Usually ED50 stands for the midpoint of the dose-response relation.

For the origin of these results see ChEMBL document CHEMBL4007437, “High-Potency Phenylquinoxalinone Cystic Fibrosis Transmembrane Conductance Regulator (CFTR) Activators” (J Med Chem, 2017).
